Reference: ChEMBL document CHEMBL5030505, “Assessment of NR4A Ligands That Directly Bind and Modulate the Orphan Nuclear Receptor Nurr1” (J Med Chem, 2020)
Calls of active or inactive are those of the source. The rule behind the calls is not given here.

How the values were obtained:
Format in all cases: cell-based
[1] = biological target: Nuclear receptor subfamily 4 group A member 2 (Homo sapiens) (UniProt P43354); test: Modulation of full length human Nurr1 expressed in SKNBE(2) cells co-transfected with luciferase reporter plasmid harboring NurRE response element assessed as increase in luciferase activity at 100 uM incubated for 18 hrs by luciferase reporter gene assay; settings: SKNBE2, filed as modulator
Chain of Nuclear receptor subfamily 4 group A member 2 (Homo sapiens) (P43354 whole entry): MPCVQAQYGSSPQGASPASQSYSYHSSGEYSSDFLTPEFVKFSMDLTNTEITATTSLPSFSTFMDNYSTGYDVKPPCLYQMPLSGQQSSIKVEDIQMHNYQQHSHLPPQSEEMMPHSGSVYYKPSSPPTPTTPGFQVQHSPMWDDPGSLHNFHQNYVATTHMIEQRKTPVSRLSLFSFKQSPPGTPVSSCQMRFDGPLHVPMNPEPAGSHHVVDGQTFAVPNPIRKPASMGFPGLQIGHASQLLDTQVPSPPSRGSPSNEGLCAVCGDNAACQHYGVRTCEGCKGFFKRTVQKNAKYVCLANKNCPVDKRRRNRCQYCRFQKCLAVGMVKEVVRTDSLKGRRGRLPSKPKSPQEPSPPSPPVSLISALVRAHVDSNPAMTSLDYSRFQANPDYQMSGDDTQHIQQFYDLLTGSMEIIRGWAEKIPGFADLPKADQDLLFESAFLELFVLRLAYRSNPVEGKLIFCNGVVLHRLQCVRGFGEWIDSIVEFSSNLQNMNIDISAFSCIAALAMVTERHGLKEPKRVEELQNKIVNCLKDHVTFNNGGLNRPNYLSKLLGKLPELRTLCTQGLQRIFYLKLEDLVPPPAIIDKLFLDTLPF

[2] = biological target: Nuclear receptor subfamily 4 group A member 2 (Homo sapiens) (UniProt P43354); test: Modulation of full length human Nurr1 expressed in PC12 cells co-transfected with RXRalpha and luciferase reporter plasmid harboring NurRE response element assessed as increase in luciferase activity at 100 uM incubated for 18 hrs by luciferase reporter gene assay; settings: PC-12, filed as modulator
Outline: (§1)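 PC12 cells were grown at 37°C and 5% CO2 in […] medium with 15% horse serum and 2.5% FBS. They were transfected with full-length Nurr1 (1 μg) plus full-length RXRα (1 μg) and 3xNBRE- or 3xNurRE-luciferase reporter (6 μg) for 18 h, then replated at 10,000 cells/well for 4 h. Ligand or vehicle (water, ethanol or DMSO) was added in quadruplicate for 18 h. Luminescence was read as fold change over vehicle. Results are mean ± s.e.m., n=4, from 2 independent experiments, analysed by one-way ANOVA against vehicle.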

[3] = biological target: Nuclear receptor subfamily 4 group A member 2 (Homo sapiens) (UniProt P43354); test: Modulation of full length human Nurr1 expressed in SKNBE(2) cells co-transfected with luciferase reporter plasmid harboring NBRE response element assessed as increase in luciferase activity at 100 uM incubated for 18 hrs by luciferase reporter gene assay; settings: SKNBE2, filed as modulator
Outline: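 Transfection of SK-N-BE(2)-C cells (1:1 EMEM/F12, 10% FBS, 37°C, 5% CO2) used full-length Nurr1 alone (2 μg, no RXRα) with 3xNBRE- or 3xNurRE-luciferase reporter (6 μg) for 18 h. Cells were replated at 10,000/well for 4 h, then exposed to ligand or vehicle in quadruplicate for 18 h. Luminescence was expressed as fold over vehicle, as mean ± s.e.m. (n=4) from 2 independent experiments, one-way ANOVA against vehicle.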

HEK-293T = test: Cytotoxicity in human HEK293T cells assessed as reduction in cell viability at 0.01 to 100 uM incubated for 18 hrs by Cell Titer-Glo assay; settings: dose 0.01-100 µM
Outline: (§2)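 Cells seeded at 1.5 million per 10-cm dish. Next day they were replated at 10,000 cells/well and rested 4 h. Ligand or vehicle (water, ethanol or DMSO, by ligand) was added in dose-response format in quadruplicate. After 18 h, viability was read by CellTiter-Glo luminescence. Data are mean ± s.e.m., generally representative of 2 independent experiments. One-way ANOVA versus vehicle.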

[4] = biological target: Nuclear receptor subfamily 4 group A member 2 (Homo sapiens) (UniProt P43354); test: Modulation of full length human Nurr1 expressed in PC12 cells co-transfected with luciferase reporter plasmid harboring NurRE response element assessed as increase in luciferase activity at 100 uM incubated for 18 hrs by luciferase reporter gene assay; settings: PC-12, filed as modulator
Outline: (§3)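 Here PC12 cells (FK-12 medium, 15% horse serum, 2.5% FBS, 37°C, 5% CO2) received full-length Nurr1 (2 μg) without RXRα, plus 3xNBRE- or 3xNurRE-luciferase reporter (6 μg), for 18 h. Cells were replated at 10,000/well for 4 h, then treated with ligand or vehicle in quadruplicate for 18 h. Luciferase luminescence was normalized to vehicle-treated cells. Results are mean ± s.e.m. (n=4) from 2 independent experiments, with one-way ANOVA against vehicle.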

PC-12 [5] = test: Modulation of Gal4-fused VP16 expressed in PC12 cells co-transfected with UAS repoter gene assessed as increase in luciferase activity at 0.01 to 100 uM incubated for 18 hrs by luciferase reporter gene assay; settings: Human alphaherpesvirus 2, filed as modulator, dose 0.01-100 µM
Outline: (§4)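 Cells in 10-cm dishes were transfected with Gal4-VP16 expression plasmid (2 μg) plus 5xUAS-luciferase reporter (2 μg) for 18 h. They were replated at 10,000 cells/well for 4 h, then given ligand or vehicle (water, ethanol or DMSO) in quadruplicate for 18 h. Luciferase was read with Britelite Plus. Fold change is versus vehicle-treated cells, with one-way ANOVA versus vehicle.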

[6] = biological target: Nuclear receptor subfamily 4 group A member 2 (Homo sapiens) (UniProt P43354); test: Modulation of full length human Nurr1 expressed in PC12 cells co-transfected with RXRalpha and luciferase reporter plasmid harboring NBRE response element assessed as increase in luciferase activity at 100 uM incubated for 18 hrs by luciferase reporter gene assay; settings: PC-12, filed as modulator; outline: as §1
[7] = biological target: Nuclear receptor subfamily 4 group A member 2 (Homo sapiens) (UniProt P43354); test: Modulation of full length human Nurr1 expressed in HEK293T cells co-transfected with luciferase reporter plasmid harboring NurRE response element assessed as increase in luciferase activity at 100 uM incubated for 18 hrs by luciferase reporter gene assay; settings: filed as modulator
Outline: (§5)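 Full-length Nurr1 plasmid, alone (2 μg) or 1 μg plus full-length RXRα (1 μg), cotransfected with 3xNBRE- or 3xNurRE-luciferase reporter (6 μg) using Lipofectamine 2000, 18 h. Cells replated at 10,000/well for 4 h. Four ligand concentrations, or vehicle (water, ethanol or DMSO), added in quadruplicate for 18 h. Luciferase read. Fold change vs vehicle, mean ± s.e.m., one-way ANOVA vs vehicle.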

PC-12 [8] = test: Cytotoxicity in rat PC-12 cells assessed as reduction in cell viability at 0.01 to 100 uM incubated for 18 hrs by Cell Titer-Glo assay; settings: pc-12, 18 h, dose 0.01-100 µM; outline: as §2
HEK293T = test: Modulation of Gal4-fused VP16 expressed in HEK293T cells co-transfected with UAS repoter gene assessed as increase in luciferase activity at 0.01 to 100 uM incubated for 18 hrs by luciferase reporter gene assay; settings: Human alphaherpesvirus 2, filed as modulator, dose 0.01-100 µM; outline: as §4
[9] = biological target: Nuclear receptor subfamily 4 group A member 2 (Homo sapiens) (UniProt P43354); test: Modulation of full length human Nurr1 expressed in HEK293T cells co-transfected with RXRalpha and luciferase reporter plasmid harboring NurRE response element assessed as increase in luciferase activity at 100 uM incubated for 18 hrs by luciferase reporter gene assay; settings: filed as modulator; outline: as §5
SK-N-BE(2) = test: Cytotoxicity in human SKNBE2 cells assessed as reduction in cell viability at 0.01 to 100 uM incubated for 18 hrs by Cell Titer-Glo assay; settings: dose 0.01-100 µM; outline: as §2
[10] = biological target: Nuclear receptor subfamily 4 group A member 2 (Homo sapiens) (UniProt P43354); test: Modulation of full length human Nurr1 expressed in SKNBE(2) cells co-transfected with RXRalpha and luciferase reporter plasmid harboring NBRE response element assessed as increase in luciferase activity at 100 uM incubated for 18 hrs by luciferase reporter gene assay; settings: SKNBE2, filed as modulator
Outline: (§6)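 SK-N-BE(2)-C cells were kept in 1:1 EMEM/F12 with 10% FBS at 37°C and 5% CO2. They were cotransfected with full-length Nurr1 (1 μg), full-length RXRα (1 μg) and 3xNBRE- or 3xNurRE-luc reporter (6 μg) for 18 h, replated at 10,000 cells/well for 4 h, and then treated with ligand or vehicle in quadruplicate for 18 h. The readout was luciferase luminescence as fold over vehicle, reported as mean ± s.e.m. (n=4) from 2 independent experiments, one-way ANOVA.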

[11] = biological target: Nuclear receptor subfamily 4 group A member 2 (Homo sapiens) (UniProt P43354); test: Modulation of full length human Nurr1 expressed in PC12 cells co-transfected with luciferase reporter plasmid harboring NBRE response element assessed as increase in luciferase activity at 100 uM incubated for 18 hrs by luciferase reporter gene assay; settings: PC-12, filed as modulator; outline: as §3
[12] = biological target: Nuclear receptor subfamily 4 group A member 2 (Homo sapiens) (UniProt P43354); test: Modulation of full length human Nurr1 expressed in HEK293T cells co-transfected with luciferase reporter plasmid harboring NBRE response element assessed as increase in luciferase activity at 100 uM incubated for 18 hrs by luciferase reporter gene assay; settings: filed as modulator; outline: as §5
[13] = biological target: Nuclear receptor subfamily 4 group A member 2 (Homo sapiens) (UniProt P43354); test: Modulation of full length human Nurr1 expressed in SKNBE(2) cells co-transfected with RXRalpha and luciferase reporter plasmid harboring NurRE response element assessed as increase in luciferase activity at 100 uM incubated for 18 hrs by luciferase reporter gene assay; settings: SKNBE2, filed as modulator; outline: as §6
[14] = biological target: Nuclear receptor subfamily 4 group A member 2 (Homo sapiens) (UniProt P43354); test: Modulation of full length human Nurr1 expressed in HEK293T cells co-transfected with RXRalpha and luciferase reporter plasmid harboring NBRE response element assessed as increase in luciferase activity at 100 uM incubated for 18 hrs by luciferase reporter gene assay; settings: filed as modulator; outline: as §5

Activity [1]: Active
Activity [2]: Active
Activity [3]: Active
Activity [4]: Active
Activity [6]: Active
Activity [7]: Active
Activity [9]: Active
Activity [10]: Active
Activity [11]: Active
Activity [12]: Active
Activity [13]: Active
Activity [14]: Active
SMILES: COCCOCc1ccc(-c2cc3onc(-c4ccccc4)c3c(=O)n2C)cc1
Activity (HEK-293T): Non-Toxic
Activity (PC-12 [5]): Active
Activity (PC-12 [8]): Non-Toxic
Activity (HEK293T): Active
Activity (SK-N-BE(2)): Non-Toxic
